PMC12464261 (Scientific Reports, 2025)
Read-outs that look alike come from different tables or passages of the source.

Columns and labels:
[1] = Toxicokinetic / pharmacokinetic study of insulin injection in Beagle dogs; assay type: in vivo, Beagle dogs (Canis lupus familiaris); conditions: subcutaneous, across all doses (0.5, 1, 1.5 IU/kg vs Lantus 1.5 IU/kg), Fig. 5
type 1 diabetic rats = assay type: in vivo, NOD rats
Outline: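 […]. […] Single dose: overnight fast, then tail-vein glucose by glucometer at 1, 2, 4 and 6 h. Multiple dose: daily injections, glucose at 2, 4 and 6 h post-injection. Triplicate measurements, means reported.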

[2] = target: T1, insulin receptor isoform A (IR-A) (Homo sapiens, UniProt P06213); assay: Insulin receptor phosphorylation assay; assay type: cell-based; conditions: CHO cells expressing insulin receptor; phospho-specific ELISA; Fig. 6A
T1 sequence (P06213 28-1370 isoform P06213-2 limits assumed): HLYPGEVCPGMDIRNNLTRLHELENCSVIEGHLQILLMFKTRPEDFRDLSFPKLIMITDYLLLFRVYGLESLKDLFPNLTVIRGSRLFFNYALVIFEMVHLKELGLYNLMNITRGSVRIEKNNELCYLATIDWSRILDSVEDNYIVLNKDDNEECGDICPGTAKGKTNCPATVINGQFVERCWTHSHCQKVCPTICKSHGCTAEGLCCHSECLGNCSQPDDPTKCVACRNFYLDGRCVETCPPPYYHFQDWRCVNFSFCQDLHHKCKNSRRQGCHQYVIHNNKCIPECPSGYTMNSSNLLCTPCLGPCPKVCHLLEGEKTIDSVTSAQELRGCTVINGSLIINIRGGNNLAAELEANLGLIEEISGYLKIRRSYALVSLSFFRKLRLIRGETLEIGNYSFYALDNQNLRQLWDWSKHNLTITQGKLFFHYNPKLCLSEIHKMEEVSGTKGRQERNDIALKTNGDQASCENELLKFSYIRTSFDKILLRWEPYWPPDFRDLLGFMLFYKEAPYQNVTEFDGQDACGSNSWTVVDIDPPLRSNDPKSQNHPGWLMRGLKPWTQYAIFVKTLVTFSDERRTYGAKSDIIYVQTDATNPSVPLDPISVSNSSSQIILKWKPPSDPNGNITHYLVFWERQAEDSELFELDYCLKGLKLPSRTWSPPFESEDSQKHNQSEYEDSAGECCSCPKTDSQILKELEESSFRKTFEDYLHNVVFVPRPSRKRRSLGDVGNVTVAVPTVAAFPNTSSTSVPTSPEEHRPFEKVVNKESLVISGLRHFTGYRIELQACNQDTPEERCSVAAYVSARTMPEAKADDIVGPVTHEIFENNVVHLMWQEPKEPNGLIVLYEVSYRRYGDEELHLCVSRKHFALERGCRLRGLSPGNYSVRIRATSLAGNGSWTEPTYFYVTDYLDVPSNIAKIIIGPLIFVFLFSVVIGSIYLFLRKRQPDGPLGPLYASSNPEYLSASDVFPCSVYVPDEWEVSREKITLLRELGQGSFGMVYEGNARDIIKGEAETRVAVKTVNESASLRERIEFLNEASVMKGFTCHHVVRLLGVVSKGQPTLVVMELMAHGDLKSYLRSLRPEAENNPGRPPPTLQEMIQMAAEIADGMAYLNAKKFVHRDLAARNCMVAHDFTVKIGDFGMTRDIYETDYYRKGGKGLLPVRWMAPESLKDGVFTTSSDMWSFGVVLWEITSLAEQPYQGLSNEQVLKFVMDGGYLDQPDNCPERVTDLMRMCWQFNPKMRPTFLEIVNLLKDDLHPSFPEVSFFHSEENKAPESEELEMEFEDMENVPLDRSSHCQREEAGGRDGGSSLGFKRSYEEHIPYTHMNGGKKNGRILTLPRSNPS
T1 sequence (P06213 763-1382 limits assumed): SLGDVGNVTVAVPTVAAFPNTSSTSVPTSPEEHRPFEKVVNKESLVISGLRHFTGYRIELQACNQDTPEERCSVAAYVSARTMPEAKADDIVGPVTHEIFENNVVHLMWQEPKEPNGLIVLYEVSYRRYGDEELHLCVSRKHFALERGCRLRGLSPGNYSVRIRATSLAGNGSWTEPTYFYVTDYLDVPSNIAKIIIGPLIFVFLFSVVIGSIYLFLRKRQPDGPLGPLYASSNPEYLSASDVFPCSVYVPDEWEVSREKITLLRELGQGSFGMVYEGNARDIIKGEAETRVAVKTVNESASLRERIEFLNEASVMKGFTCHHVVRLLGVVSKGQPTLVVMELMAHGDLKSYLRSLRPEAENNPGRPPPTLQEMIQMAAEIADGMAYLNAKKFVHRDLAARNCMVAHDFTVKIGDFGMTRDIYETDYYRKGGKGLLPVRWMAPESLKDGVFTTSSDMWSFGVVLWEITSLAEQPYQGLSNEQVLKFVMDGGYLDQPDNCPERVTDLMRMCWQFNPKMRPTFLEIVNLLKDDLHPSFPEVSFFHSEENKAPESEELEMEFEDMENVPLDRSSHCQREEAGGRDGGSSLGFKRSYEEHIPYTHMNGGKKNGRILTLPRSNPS
Outline: (§1)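 CHO cells expressing IR isoforms A and B were cultured in DMEM with 10% FBS and 1% penicillin-streptomycin, then serum-starved. Cells were exposed to insulin at 0.1, 1 or 10 nM for 5, 15 or 30 min. Lysates were applied to anti-phosphotyrosine-coated wells and detected with an HRP-conjugated secondary antibody. Receptor phosphorylation was quantified from absorbance.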

[3] = target: T2, insulin receptor isoform B (IR-B) (Homo sapiens, UniProt P06213); assay: Insulin receptor phosphorylation assay; assay type: cell-based; conditions: CHO cells expressing insulin receptor; phospho-specific ELISA; Fig. 6B
T2 sequence (P06213 28-758 limits assumed): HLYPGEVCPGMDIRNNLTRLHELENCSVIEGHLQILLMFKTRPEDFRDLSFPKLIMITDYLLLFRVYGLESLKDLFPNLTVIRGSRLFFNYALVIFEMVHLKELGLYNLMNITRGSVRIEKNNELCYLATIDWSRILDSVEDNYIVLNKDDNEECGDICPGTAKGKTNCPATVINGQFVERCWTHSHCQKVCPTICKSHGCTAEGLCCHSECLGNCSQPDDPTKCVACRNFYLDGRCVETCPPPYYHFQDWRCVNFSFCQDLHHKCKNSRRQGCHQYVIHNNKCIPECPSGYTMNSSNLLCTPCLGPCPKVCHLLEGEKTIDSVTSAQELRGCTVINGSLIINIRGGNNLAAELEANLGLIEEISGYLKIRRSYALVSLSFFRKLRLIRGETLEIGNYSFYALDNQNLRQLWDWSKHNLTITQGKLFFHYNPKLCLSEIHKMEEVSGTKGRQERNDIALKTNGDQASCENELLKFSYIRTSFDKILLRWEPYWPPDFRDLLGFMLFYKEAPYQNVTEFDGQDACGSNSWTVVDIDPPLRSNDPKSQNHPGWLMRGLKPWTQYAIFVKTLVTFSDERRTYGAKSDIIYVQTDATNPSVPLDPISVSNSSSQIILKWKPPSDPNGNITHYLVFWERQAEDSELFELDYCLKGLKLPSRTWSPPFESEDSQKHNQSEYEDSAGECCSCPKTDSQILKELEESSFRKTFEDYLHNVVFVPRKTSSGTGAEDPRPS
T2 sequence (P06213 763-1382 limits assumed): as the sequence (P06213 763-1382 limits assumed) above
Outline: as §1

[4] = target: T1, insulin receptor isoform A (IR-A); assay: Insulin receptor binding assay; conditions: CHO cell lysates, [125I]-labeled insulin competition; Fig. 6C
Outline: (§2)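 CHO cells expressing insulin receptor isoforms A and B were grown in DMEM with 10% FBS and 1% penicillin-streptomycin, then serum-starved. Cell lysates were incubated with [125I]-insulin with or without excess unlabeled competitor. Bound and free tracer were separated by gel filtration and radioactivity was counted per fraction. IC50 values came from competitive binding curves.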

[5] = target: T2, insulin receptor isoform B (IR-B); assay: Insulin receptor binding assay; conditions: CHO cell lysates, [125I]-labeled insulin competition; Fig. 6D
Outline: as §2

[6] = target: insulin-like growth factor 1 receptor (IGF-1R) (Homo sapiens, UniProt P08069); assay: IGF-1R binding assay; conditions: H19-7/IGF-1R cell line, [125I]-labeled IGF competition; Fig. 6E
Chain of insulin-like growth factor 1 receptor (IGF-1R) (P08069 31-736 limits assumed): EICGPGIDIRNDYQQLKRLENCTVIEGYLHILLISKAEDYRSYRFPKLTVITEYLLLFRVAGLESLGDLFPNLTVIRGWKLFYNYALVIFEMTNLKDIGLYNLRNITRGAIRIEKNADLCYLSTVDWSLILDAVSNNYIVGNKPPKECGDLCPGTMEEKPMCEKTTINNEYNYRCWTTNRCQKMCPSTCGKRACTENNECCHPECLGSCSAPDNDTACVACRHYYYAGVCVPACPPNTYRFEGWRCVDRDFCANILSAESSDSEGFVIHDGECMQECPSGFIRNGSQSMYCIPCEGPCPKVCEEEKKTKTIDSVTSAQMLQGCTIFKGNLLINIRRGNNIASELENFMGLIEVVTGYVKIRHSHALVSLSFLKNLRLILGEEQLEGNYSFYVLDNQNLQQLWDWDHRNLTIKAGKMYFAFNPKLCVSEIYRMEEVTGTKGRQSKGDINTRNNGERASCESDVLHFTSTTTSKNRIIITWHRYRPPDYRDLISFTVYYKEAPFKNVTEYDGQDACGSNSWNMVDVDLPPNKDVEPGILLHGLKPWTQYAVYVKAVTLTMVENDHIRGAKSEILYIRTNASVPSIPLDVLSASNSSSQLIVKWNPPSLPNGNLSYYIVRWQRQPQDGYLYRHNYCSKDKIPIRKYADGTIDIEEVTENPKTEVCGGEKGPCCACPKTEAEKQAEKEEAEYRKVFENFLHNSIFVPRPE
Chain of insulin-like growth factor 1 receptor (IGF-1R) (P08069 741-1367 limits assumed): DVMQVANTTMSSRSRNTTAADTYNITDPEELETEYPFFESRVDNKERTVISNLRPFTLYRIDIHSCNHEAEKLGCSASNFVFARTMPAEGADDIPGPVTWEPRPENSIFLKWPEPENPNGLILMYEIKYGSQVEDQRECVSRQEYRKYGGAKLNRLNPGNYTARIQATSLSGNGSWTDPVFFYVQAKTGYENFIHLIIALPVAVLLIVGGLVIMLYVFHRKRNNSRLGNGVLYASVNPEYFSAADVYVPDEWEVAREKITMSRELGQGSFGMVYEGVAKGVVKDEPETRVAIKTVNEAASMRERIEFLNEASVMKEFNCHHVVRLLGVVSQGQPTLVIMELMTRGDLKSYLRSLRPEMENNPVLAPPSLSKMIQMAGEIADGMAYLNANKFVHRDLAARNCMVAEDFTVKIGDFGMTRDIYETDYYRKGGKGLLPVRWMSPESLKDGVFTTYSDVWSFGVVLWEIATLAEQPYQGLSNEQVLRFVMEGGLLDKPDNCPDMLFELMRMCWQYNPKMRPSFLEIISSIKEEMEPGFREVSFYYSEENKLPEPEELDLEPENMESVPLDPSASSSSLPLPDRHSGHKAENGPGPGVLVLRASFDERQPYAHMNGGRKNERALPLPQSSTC

animals = assay: In vivo immunogenicity studies in animals; conditions: no details given
[7] = target: insulin lisargine (human); assay: crystal structure
[8] = target: insulin lisargine (human); assay: crystal structure; remark: listed apart in the source

IR-A phosphorylation levels compared with Lantus [2]	IR-B phosphorylation levels compared with Lantus [3]	binding affinity to IR-A compared with Lantus [4]	binding affinity to IR-B compared with Lantus [5]	stoichiometry N [7]	stoichiometry N [8]	Substance	plasma insulin concentrations compared with Lantus (insulin glargine) [1]	glucose-lowering effect compared with glargine (type 1 diabetic rats; 5 IU/kg (abstract))	blood glucose levels compared with solvent control, multiple-dose (type 1 diabetic rats; daily administration, at 2, 4 and 6 h post-administration, Fig. 4B)	glucose-lowering effects compared with Aspart Insulin (type 1 diabetic rats; equivalent dose of 5 IU/kg, single-dose and multiple-dose studies)	time of most pronounced glucose-lowering effect, multiple-dose (type 1 diabetic rats; multiple-dose, 5 IU/kg group, Fig. 4B) [h]	time of peak glucose-lowering effect, multiple-dose (type 1 diabetic rats; multiple-dose, 10 IU/kg, Fig. 4B) [h]	blood glucose levels compared with solvent control, single-dose (type 1 diabetic rats; single dose (2.5, 5, 10 IU/kg), at 1, 2, 4 and 6 h post-administration, Fig. 4A)	time point of most pronounced glucose-lowering effect, single-dose (type 1 diabetic rats; single dose, Fig. 4A) [h]	IGF-1R binding affinity / IC50 compared with Lantus (insulin glargine) [6]	immunogenicity in animals (animals)
no significant differences	no significant differences	comparable binding affinities	comparable binding affinities			insulin lisargine	no significant differences	significantly outperformed glargine	significant reductions	comparable to the clinical drug Aspart Insulin	4	6	statistically significant reductions	4	no significant differences in binding affinity or IC50 values	favorable safety profile
				2	6	insulin lisargine (ligand)										
